Bioassay records from PubChem BioAssay.
Compounds with a hit are over-represented: about 2.5% of the library has one in this group of screens.
SENP6 inh – SENP6 protease inhibition. AID 2599. Recombinant SENP6 catalytic domain, aminoluciferin luminescence. Q9GZR1. hit rate 1.8% among 330,000. inhibition, % at 10 µM;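 active = inhibition above about 50% at the single tested dose, limit read from the data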;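 note: plate controls were DMSO wells with enzyme for no effect and DMSO wells lacking enzyme for full effect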
SENP1 FRET inh – inhibitors of human SENP1 SUMO protease catalytic domain | recombinant SENP1 catalytic domain, CyPet-SUMO1-YPet FRET cleavage | AID 624204 | hit rate 0.21% among 360,000 | Q9P0U3 | inhibition, % at 10 µM;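 active = inhibition at least 30% at 10 µM, raw YFP signal under a set limit, fluorescence ratio 0.5 to 1.5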;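 note: 0% = enzyme with DMSO and 100% = no enzyme wells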
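Controls: no-enzyme wells low, DMSO-plus-enzyme wells high control. Test system: human recombinant His6-tagged SENP1 catalytic domain enzyme. Reagent: SFCypet-SUMO1-SFYpet FRET protein substrate, 25 nM final. Doses: one dose per compound, 10 µM, 0.5% DMSO. Detection: FRET, CFP and YFP emission. Timing: 50 min reaction at room temperature.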
SENP8 block-1 – SENP8 (human) protease inhibition. hit rate 0.64% among 360,000. Q96LD8. AID 602440. recombinant SENP8, Nedd8 substrate fluorescence. inhibition, % at 20 µM; in the data active = inhibition mostly above about 40%, no sharp cut-off; inactive = mostly below about 27%
Target sequence (Q96LD8 whole entry, looked up): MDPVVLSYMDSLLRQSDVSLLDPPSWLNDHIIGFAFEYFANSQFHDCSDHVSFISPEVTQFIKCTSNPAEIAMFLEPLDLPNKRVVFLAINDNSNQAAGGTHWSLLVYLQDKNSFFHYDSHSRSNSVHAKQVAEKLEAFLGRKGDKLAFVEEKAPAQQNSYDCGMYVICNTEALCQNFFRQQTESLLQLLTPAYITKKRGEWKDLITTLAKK
SENP8 block-2 – blocks the human protease SENP8; purified SENP8, Z-RLRGG-aminoluciferin cleavage, luminescence; Q96LD8; AID 2540; inhibition, % at 10 µM; hit rate 1.2% among 330,000; in the data active = inhibition above about 50%
SENP7 inh – inhibitors of human SENP7 protease | AID 434973 | recombinant SENP7, Z-RLRGG-aminoluciferin luminescence, 40 min | hit rate 1.5% among 330,000 | inhibition, % at 5 µM | Q9BQF6;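 active = inhibition above about 50% at the single test dose, limit read from the data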;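 note: plate controls were DMSO with enzyme for no effect and no enzyme buffer wells for full effect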
Target sequence (Q9BQF6 706-1050 limits assumed): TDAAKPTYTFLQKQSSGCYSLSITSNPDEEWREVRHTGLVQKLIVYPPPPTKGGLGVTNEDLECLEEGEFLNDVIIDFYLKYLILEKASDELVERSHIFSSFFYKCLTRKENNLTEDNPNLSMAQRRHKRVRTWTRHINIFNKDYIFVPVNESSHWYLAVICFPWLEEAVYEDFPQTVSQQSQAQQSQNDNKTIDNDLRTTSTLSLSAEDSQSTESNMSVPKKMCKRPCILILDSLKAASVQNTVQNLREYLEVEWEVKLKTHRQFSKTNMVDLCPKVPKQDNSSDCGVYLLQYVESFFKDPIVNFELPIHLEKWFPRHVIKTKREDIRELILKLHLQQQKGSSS
The depositor's hits bear a star; i = inactive; x = not tested or not shown.

SMILES	SENP6 inh	SENP1 FRET inh	SENP8 block-1	SENP8 block-2	SENP7 inh
CN1/C(=C/C(=O)c2nc(S(C)(=O)=O)ncc2Cl)C(C)(C)c2ccccc21	-10.5	41.9*	24.7	5.0	7.2
Cc1cccnc1Nc1nc(-c2ccccn2)cs1	81.5*	2.1	-8.9	75.1*	76.8*
COc1cc(/C=C2/C(=O)N(c3ccc([N+](=O)[O-])cc3)N=C2N2CCOCC2)ccc1O	42.3	4.5	63.9*	-1.0	21.2
O=C(Cc1csc(N2CCOCC2)n1)N/N=C/c1ccc(O)c(O)c1O	x	-1.0	59.4*	x	x
Oc1ccccc1N=Nc1nc(-c2ccccc2)c(-c2ccccc2)[nH]1	-0.4	48.1*	50.9*	4.2	9.1
CN(C)c1ccc(/C=N/N=C2/NC(=O)/C(=C/c3ccc([N+](=O)[O-])cc3)S2)cc1	68.8*	40.2	4.0	35.8	34.0
CCOC(=O)c1ccc(CNC(=O)Cn2nnc(-c3ccccc3)n2)o1	-7.9	1.0	6.4	-9.2	-14.3
O=C(O)c1cc(N2CCOCC2)nc2ccccc12	-4.6	-1.5	-314.5	-10.0	14.2
Cc1ccccc1NC(=O)CC(=O)Nc1ccccc1C	-20.8	0.1	12.0	-4.0	2.3
O=C(CSCSCC(=O)Nc1ccc2c(c1)OCO2)Nc1ccc2c(c1)OCO2	3.5	0.9	6.5	-1.4	2.6
CCCN1C(=O)/C(=C/C=C2\N(CC)c3ccccc3C2(C)C)SC1=S	4.7	77.6	44.3*	7.4	4.6
c1cncc(-c2csc(-c3cccnc3)n2)c1	-31.8	-1.6	14.5	-11.0	-11.4
O=C(O)c1ccccc1C(=O)NC1CCN(c2nccc(C(F)(F)F)n2)CC1	-18.9	-0.7	-16.4	-5.3	4.5
Cc1nc(CCNS(=O)(=O)c2cccnc2)cs1	-8.5	3.2	26.5	-0.4	-9.2
CCCC(=Nc1ccccc1)C1=C(O)C(C(=O)OC)C(C)(C)CC1=O (stereo unspecified)	-21.9	6.4	12.3	-7.3	2.2
CC1=NN(C(=O)c2ccncc2)C(=O)C1N=Nc1ccc2ccccc2c1 (stereo unspecified)	x	16.2	34.2	x	x
CCNC(=O)C1CCCN(C(=O)c2ccc3ccccc3c2)CC1 (stereo unspecified)	x	0.6	11.0	x	x
COc1ccc(S(=O)(=O)N2CCC(N3CCN(c4ccccc4OC)CC3)CC2)cc1	1.9	0.3	14.7	6.5	7.0
CC(C)[C@H]1COCCS(=O)(=O)N1Cc1ccccc1-c1ccccc1	x	-0.6	4.1	x	2.0
COc1ccc2c(c1)CC/C2=N\OC(=O)c1ccccc1OC	68.5*	1.2	25.0	42.1	67.2*
CC(=O)Nc1nc(C)c(-c2csc(Nc3ccccn3)n2)s1	87.3*	1.1	-305.9	74.0*	79.3*
O=C(CCN1CCN(c2ccccc2)CC1)N/N=C/c1ccc(O)c(O)c1O	x	6.5	62.4*	x	x
O=C(N=Nc1ccc(NOC(=O)c2ccccc2Br)cc1)c1ccccc1O	91.4*	x	x	86.4*	63.0*
Cc1ccc(S(=O)(=O)Nc2ccccc2C(=O)N2CCCCCC2)cc1	14.6	2.6	-0.1	-8.7	-13.4
COc1ccc(N=Nc2nc(-c3ccccc3)c(-c3ccccc3)[nH]2)cc1	-2.9	36.8*	25.3	-2.9	2.1
SMILES	SENP6 inh	SENP1 FRET inh	SENP8 block-1	SENP8 block-2	SENP7 inh
CCN(CC)c1ccc(/C=C/c2nc3ccccc3s2)cc1	86.2*	x	x	94.1*	94.6*
CC(C)N(C(=O)COC(=O)c1cccnc1Cl)c1ccccc1	11.2	1.2	13.7	3.2	2.0
COc1ccc2[nH]c3c(c2c1)CCNC3(C)CCc1ccc(Cl)nc1 (stereo unspecified)	-7.6	0.0	20.7	1.4	1.0
CC(=O)Oc1ccc2occ(C(=O)c3cccs3)c2c1	23.1	-2.1	22.5	8.3	5.3
Cc1cc2ncn(S(=O)(=O)c3ccc(S(N)(=O)=O)cc3)c2cc1C	x	-2.1	4.6	x	x
Cc1nc2cc(-c3ccc(F)cc3)[nH]n2c(=O)c1C	18.9	0.9	-85.7	4.2	8.3
O=c1cc2c(=O)oc3cc(O)c(O)oc3c2c(O)c1O	x	30.2*	12.6	x	x
CC1(C(=O)NCc2cccc(Cl)c2)Cc2c(-c3ccc4c(c3)OCO4)ccnc2O1 (stereo unspecified)	x	0.2	-79.9	x	x
CCN(CC)c1ccc(NC(=O)CSc2ccsc2[N+](=O)[O-])c(C)c1	6.7	3.3	45.6*	3.4	6.1
COc1ccc(NC(=O)COc2ccc(C(=O)OCC(=O)N(C(C)C)C(C)C)cc2OC)cc1	3.6	-3.0	13.2	0.3	-4.0
CCCCC[n+]1ccn(C2=C([O-])c3ccccc3C(=O)/C2=N\S(=O)(=O)c2ccccc2)c1	25.3	-1.1	67.4*	22.4	18.4
Cc1coc2c1C(=O)C(=O)c1c-2ccc2c1CCCC2(C)C	44.6	4.1	60.8*	-4.2	6.6
COc1ccccc1C(=O)O/N=C1/CCCc2c1ccc(OC)c2[N+](=O)[O-]	-8.8	-1.5	28.6	-2.9	13.5
N=C(N)c1ccc(/C=C/c2ccc(C(=N)N)cc2O)cc1	0.1	55.0*	-440.1	-3.6	2.5
Cc1cc(-c2nc3ccccc3o2)c2ccccc2n1	-6.3	0.8	-285.3	-19.5	-12.3
CCN(CC)c1ccc2nc3ccccc3[n+](CC)c2c1	29.0	-2.7	13.5	23.2	19.3
COc1ccc(-[n+]2c(C)cc(/C=C3\Sc4ccccc4N3C)cc2C)cc1	0.0	-25.3	43.4*	4.0	8.1
COC(=O)c1sccc1NC(=O)/C=C/c1ccc(Cl)cc1	74.1*	2.8	-40.0	57.8*	94.7*
COc1cc(N=Nc2ccc(C)cc2S(N)(=O)=O)c(C)cc1N	x	4.0	49.1*	x	x
CCC(=O)Nc1ccc(NC(=O)c2cccc(OC)c2)nc1	42.3	-1.5	20.7	11.4	41.1
COc1ccc(/C=N\n2nnc3ccccc32)cc1	97.4*	2.0	-6.3	93.6*	89.5*
Cc1ccc(C(=O)N/N=C/c2ccc3c(c2)OCO3)o1	61.4*	-1.7	-124.6	35.5	58.9*
COc1ccc(C(=O)/C=C/c2ccc(N3CCCCC3)c([N+](=O)[O-])c2)c(OC)c1	x	1.5	41.0*	x	x
CC1OC(C(C)(C)C)Cc2[nH][nH]c(=O)c21 (stereo unspecified)	x	1.9	4.5	x	x
CCOC(=O)N=Nc1c2ccccc2c2nc3no[nH]c3nc12	61.8*	1.8	94.5*	31.1	31.5
CC1CCCCN1C(=O)COC(=O)c1ccc(=O)n(Cc2ccccc2)n1 (stereo unspecified)	-16.0	1.7	0.4	-3.1	2.8
O=c1cc(-c2ccc(F)cc2)oc2ccccc12	15.5	0.0	18.9	-1.4	8.0
N#C/C(=C\c1ccc(O)c(O)c1)C(=O)Nc1ccccc1	79.5*	-33.9	-6.1	71.0*	47.4
O=C(NCC(=O)N(c1cccc(F)c1)C(C(=O)NC1CCCC1)c1cccnc1)c1cccs1 (stereo unspecified)	4.7	3.7	7.8	-8.8	-3.7
